A selection: hits, their analogues and other compounds. The true share with any hit is near 2.5%.
HCV NS3 hel inh = inhibitors of Hepatitis C virus NS3 helicase; NS3 helicase DNA unwinding, Cy5 molecular beacon fluorescence; inhibition, % at 10.9 µM; 290,000 compounds, 0.56% hits; AID 1800;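 active = inhibition above the mean of all tested compounds plus 3 SD, set per campaign, cut at about 35% in these data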
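System: NS3 helicase fragment of HCV / Schedule: 1 h at 25 °C / Control set: DMSO alone as 0% and 110 µM thioflavine S as 100% / Reagent: Cy5/quencher beacon DNA duplex and ATP to start / Technique: Cy5 fluorescence / Replication: singlicate / Evaluation: % inhibition of end-to-start signal ratio versus controls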
MBD2 inh = MBD2-methylated oligo binding inhibition; Q9UBB5; TR-FRET, MBD2 binding to methylated oligonucleotide; inhibition, % at 4.4 µM; 370,000 compounds, 0.31% hits; AID 686964; in the data active = inhibition above about 13%
DSG3 Ab inh = blocks pemphigus antibody binding to human desmoglein-3. P32926. binding (percent of control), % at 10 µM. 310,000 compounds, 0.48% hits. DSG3-coupled beads, scFv-anti-DSG3-GFP binding, flow cytometry; hits give low values;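 active = binding more than 3 SD below its plate's average and above zero; inconclusive = below that plate limit but binding exactly zero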;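 note: hits lower antibody fragment binding to DSG3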
UHRF1 binding = human UHRF1 methylated DNA binding inhibitors | Q96T88 | UHRF1 binding to methylated oligo, TR-FRET | inhibition, % at 4.4 µM | 370,000 compounds, 0.75% hits | AID 687016; in the data active = inhibition above about 21%;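 note: UHRF1 SRA domain binding a hemimethylated CpG hairpin DNA probe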
Target sequence (Q96T88 whole entry, looked up, the tested form may be a part): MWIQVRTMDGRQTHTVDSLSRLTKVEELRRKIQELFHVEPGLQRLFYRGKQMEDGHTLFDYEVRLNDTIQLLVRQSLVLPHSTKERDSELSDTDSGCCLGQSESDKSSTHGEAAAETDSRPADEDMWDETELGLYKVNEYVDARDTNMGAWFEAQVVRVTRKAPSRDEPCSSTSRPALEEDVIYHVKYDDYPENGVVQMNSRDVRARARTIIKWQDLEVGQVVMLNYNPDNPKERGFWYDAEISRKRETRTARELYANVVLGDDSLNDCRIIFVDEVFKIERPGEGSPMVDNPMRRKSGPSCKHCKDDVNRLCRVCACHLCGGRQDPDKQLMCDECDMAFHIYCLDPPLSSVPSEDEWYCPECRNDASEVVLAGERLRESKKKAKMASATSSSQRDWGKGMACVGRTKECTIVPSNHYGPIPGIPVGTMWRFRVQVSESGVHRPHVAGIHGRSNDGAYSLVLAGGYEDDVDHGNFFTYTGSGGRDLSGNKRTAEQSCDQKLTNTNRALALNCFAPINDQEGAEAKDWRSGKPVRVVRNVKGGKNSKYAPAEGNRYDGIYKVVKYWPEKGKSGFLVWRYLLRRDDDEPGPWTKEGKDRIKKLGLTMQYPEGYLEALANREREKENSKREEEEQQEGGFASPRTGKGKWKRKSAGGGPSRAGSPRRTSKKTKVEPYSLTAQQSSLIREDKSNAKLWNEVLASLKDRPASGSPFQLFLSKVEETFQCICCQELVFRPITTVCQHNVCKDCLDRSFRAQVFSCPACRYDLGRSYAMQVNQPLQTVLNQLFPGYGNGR
DNMT1 inh = inhibitors of human DNMT1. 360,000 compounds, 0.83% hits. inhibition (reported as % activation of signal), % at 10 µM. P26358. DNMT1 molecular beacon, Hinp1I cleavage, fluorescence. AID 588458; in the data active = inhibition above about 50%
SUMO1 PPI mod = SUMO1-SIM interaction modulation; P63165; SUMO1 binding to a labelled peptide, TR-FRET, 1 h; inhibition, % at 20 µM; 360,000 compounds, 0.33% hits; AID 602429; in the data active = inhibition above about 37%
DNMT1 inh conf = DNMT1 inhibition confirmation, single concentration. shares compounds with DNMT1 inh. DNMT1 molecular beacon HinP1I cleavage, fluorescence. inhibition, % at 10 µM. 2,300 compounds, 8% hits. AID 602385;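 active = average inhibition of at least 30% in the single-concentration confirmation test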
DNMT1 interf = counter-screen for DNMT1 inhibitors: spectral interference | shares compounds with DNMT1 inh | DNMT1 molecular beacon spectral interference counterscreen, fluorescence 485/520 | activation (fluorescence interference), % at 10 µM | 2,300 compounds, 1% hits;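 active = activation of at least 30% at 10 µM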;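 note: DNMT1 catalytic domain with a HinP1I cleavage step and a FAM/dabcyl DNA beacon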
Each line names hits and unclear results; the compound was inactive in the other large screens (follow-up assays come after a bar, where shown).

O=C(O)c1cccc(-n2cccc2/C=C2\NC(=O)N(Cc3ccc(F)cc3)C2=O)c1	DNMT1 inh 107 | DNMT1 inh conf inactive | DNMT1 interf inactive
C=CCC[C@@H](Cc1ccc(F)cc1)C(=O)OC[C@@H](Cc1c[nH]c2ccccc12)NC(=O)[C@H](CC=C)CC(=O)N[C@H](CO)Cc1ccccc1	DNMT1 inh 71 (no result: HCV NS3 hel inh) | DNMT1 inh conf inactive | DNMT1 interf inactive
Cc1ccc([C@@H]2CC=C(C(=O)O)[C@H](c3ccc(C(C)(C)C)cc3)N2S(=O)(=O)c2ccc(C)cc2)cc1	none (no result: HCV NS3 hel inh)
COC(=O)c1ccc(CSc2nnc(NCc3ccccc3)s2)o1	none
COc1ccc(S(=O)(=O)N2CCOCC2)cc1NC(=O)COC(=O)c1ccc(C)s1	none
O=C(Cn1ncc2c1-c1ccccc1OC2)N1CCc2ccccc21	none
CCN(CC)S(=O)(=O)c1ccc2[nH]c(=O)cc(C(=O)Nc3ccccc3N3CCCC3)c2c1	none
CC1=NN2C(=N)/C(=C\c3ccc(SCc4ccccc4)o3)C(=O)N=C2S1	DNMT1 inh 64 | DNMT1 inh conf inactive | DNMT1 interf inactive
O=S(=O)(NCc1ccccc1)c1cccc2nsnc12	DNMT1 inh 85 | DNMT1 inh conf inactive | DNMT1 interf inactive
O=C(Nc1ccc2oc(-c3cccc4ccccc34)nc2c1)c1ncn[nH]1	DNMT1 inh 67 | DNMT1 inh conf inactive | DNMT1 interf inactive
CCC(C)NC(=O)COC(=O)c1ccccc1OCC(=O)Nc1ccc(Br)cc1 (stereo not drawn)	DNMT1 inh 51 | DNMT1 inh conf inactive | DNMT1 interf inactive
O=C(O)C1CCN(c2ncccn2)CC1	DNMT1 inh 81 | DNMT1 inh conf inactive | DNMT1 interf inactive
COc1ccc(C(=O)COC(=O)Cc2c[nH]c3ccccc23)c(OC)c1	none (no result: HCV NS3 hel inh)
COC(=O)c1ccc2c(c1)c(C#Cc1ccccc1)c(-c1ccccc1)n2C	none (no result: HCV NS3 hel inh)
O=C1NC(=O)C2(CCCc3ccc([N+](=O)[O-])cc32)N1 (stereo not drawn)	none (no result: HCV NS3 hel inh)
CCCC(=O)c1ccc(OCc2cn(CC(=O)c3ccc(O)cc3)nn2)cc1	UHRF1 binding 23.1, DNMT1 inh 52.2 (no result: HCV NS3 hel inh) | DNMT1 inh conf inactive | DNMT1 interf inactive
CN(C(=O)C1Cc2c(-c3ccccc3Oc3ccccc3)ccnc2O1)c1ccccc1 (stereo not drawn)	DNMT1 inh 75.6 (no result: HCV NS3 hel inh, DSG3 Ab inh) | DNMT1 inh conf inactive | DNMT1 interf inactive
C[C@H](NC(=O)c1ccco1)C(=O)Nc1nc(-c2ccccn2)cs1	DNMT1 inh 77 (no result: HCV NS3 hel inh, DSG3 Ab inh) | DNMT1 inh conf inactive | DNMT1 interf inactive
Cc1cccc(NC(=O)/C(=C\c2ccc([N+](=O)[O-])o2)NC(=O)c2ccc(Cl)cc2)c1	DNMT1 inh 85 | DNMT1 inh conf inactive | DNMT1 interf inactive
CCN(C(=O)CSc1nc2c(cnn2-c2ccccc2)c(=O)[nH]1)C1CCS(=O)(=O)C1 (stereo not drawn)	none
O=C(O)CN1C(=O)/C(=C/c2ccc(SCc3ccccc3)o2)SC1=S	DNMT1 inh 76 | DNMT1 inh conf inactive | DNMT1 interf inactive
CCCCc1cc(=O)oc2c(C)c(OCC(=O)N3CCCC3)ccc12	none
COc1ccc(C)cc1NC(=O)c1nn(-c2ccccc2)cc1OC	none
Cc1cc(Br)cn2c(Cc3ccsc3)c(-c3ccco3)nc12	DNMT1 inh 52 (no result: HCV NS3 hel inh, DSG3 Ab inh) | DNMT1 inh conf inactive | DNMT1 interf inactive
CCOCCc1nnc(NC(=O)c2cccs2)s1	none
Cc1cccc(NC(=O)c2cccnc2Oc2ccccc2)c1C(=O)O	none
COc1cccc2c1OCC(C(=O)O)C2 (stereo not drawn)	DNMT1 inh 52.8 | DNMT1 inh conf inactive | DNMT1 interf inactive
Cc1cc(=O)[nH]c(SCC(=O)c2ccc(C(C)C)cc2)n1	none
CC1Cc2ccccc2N1C(=O)CN1CCN(S(=O)(=O)c2cccs2)CC1 (stereo not drawn)	none (no result: HCV NS3 hel inh)
Clc1ccc(Cc2noc(-c3cccs3)n2)cc1	none
CC(C)c1ccc(NC(=O)Cn2c(=O)oc3cccnc32)cc1	none
Cn1c(NC(=O)/C=C/c2c(F)cccc2Cl)cc(=O)n(C)c1=O	none
O=C(CN1C(=O)C2C3C=CC(C3)C2C1=O)Nc1ccc(C(=O)O)cc1 (stereo not drawn)	none
COc1cccc(-n2nnnc2SCC(=O)NC2CCCCC2)c1	none
Nc1ccccc1C(=O)NN=Cc1cccnc1	none (no result: HCV NS3 hel inh, DSG3 Ab inh)
O=C(COC(=O)c1ccccc1Cl)NCc1ccco1	DNMT1 inh 85 (no result: HCV NS3 hel inh) | DNMT1 inh conf inactive | DNMT1 interf inactive
CSc1ccc(/C=C(/NC(=O)c2ccc(C)cc2)C(=O)Nc2cccc(C)c2)cc1	DNMT1 inh 55 | DNMT1 inh conf inactive | DNMT1 interf inactive
O=C(O)C1CSC(c2ccncc2)N1 (stereo not drawn)	none (no result: MBD2 inh, UHRF1 binding)
CN(C(=O)CC1C(=O)NCCN1C/C=C/c1ccccc1)C1CCOCC1 (stereo not drawn)	none
CCOc1ccc(N2CC(C(=O)NCCc3ccc(OC)c(OC)c3)CC2=O)cc1 (stereo not drawn)	none
Cc1cc2cc(CNC(=O)Cc3ccc([N+](=O)[O-])cc3)ccc2n1C	DNMT1 inh 56 | DNMT1 inh conf inactive | DNMT1 interf inactive
O=c1c2cc3cc4c(cc3nc2ncn1CCc1ccccc1)OCO4	none (no result: HCV NS3 hel inh, DSG3 Ab inh, DNMT1 inh, SUMO1 PPI mod)
Cc1ccc(-c2nc3ncccc3o2)cc1NC(=O)Cc1ccc(Cl)cc1	DNMT1 inh 76 | DNMT1 inh conf inactive | DNMT1 interf inactive
COc1ccc(Cc2c(-c3ccco3)nc3ccc(Br)cn23)c(C)c1	DNMT1 inh 102 (no result: HCV NS3 hel inh, DSG3 Ab inh) | DNMT1 inh conf inactive | DNMT1 interf inactive
COc1cc(NC(=O)c2ccccc2)c(OC)cc1NC(=O)Cc1cccs1	DNMT1 inh 72.6 (no result: DSG3 Ab inh) | DNMT1 inh conf inactive | DNMT1 interf inactive
CCC1S/C(=N/S(=O)(=O)c2ccc(N)cc2)NC1=O (stereo not drawn)	DNMT1 inh 66 (no result: HCV NS3 hel inh) | DNMT1 inh conf inactive | DNMT1 interf inactive
O=C(CSc1ccccn1)Nc1ccc2c(c1)OCCO2	none
OC1CCCN(Cc2ccc3ccc4cccc5ccc2c3c45)C1 (stereo not drawn)	DNMT1 inh 65 | DNMT1 inh conf inactive | DNMT1 interf inactive
O=C(N/N=C/c1ccccc1)c1cc(=O)[nH]c2ccccc12	DNMT1 inh 61.3 | DNMT1 inh conf inactive | DNMT1 interf inactive
CCOC(=O)c1[nH]c(C)c(C(=O)N(CC)CC)c1C	none
